EBI2 block: antagonists of human EBI2 receptor; AID 651636; inhibition, % at 5 µM; 360,000 tested, 0.81% active; EBI2 beta-arrestin recruitment, luminescence, 7a,25-OHC stimulated; in the data active = inhibition above about 38%;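 also: enzyme fragment complementation signal reports receptor beta-arrestin coupling in cells; 0% = agonist plus DMSO wells and 100% = wells without agonist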
APJ antag: blocks the human apelin receptor APJ | P35414 | CHO-K1 APJ beta-arrestin complementation, luminescence | inhibition, % at 20 µM | 330,000 tested, 0.32% active | AID 2521;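 active = inhibition above about 40% at 20 µM, limit read from the data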;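 also: cells challenged with 10 nM apelin-13 agonist together with compound; plate controls were apelin-13 plus DMSO wells for no effect and DMSO wells lacking apelin-13 for full effect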
APJ agonist: agonists of human APJ apelin receptor; P35414; CHO-K1 APJ PathHunter beta-arrestin, luminescence; 0% DMSO wells, 100% apelin; activation, % at 20 µM; 330,000 tested, 0.11% active; AID 2520;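 active = activation more than six SD over the plate average, tested at 20 µM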;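 also: 0% = DMSO alone and 100% = apelin-13 at 10 nM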
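Test system: CHO-K1 APJ beta-arrestin complementation cell line. Amount: cell density 1000 per well. Controls: DMSO negative, 10 nM Apelin-13 positive. Signal: luminescent beta-gal fragment complementation, chemiluminescent substrate. Read-out basis: agonist-driven arrestin binding to APJ. Timing: compound stimulation 90 min at 25 °C, detection 60 min.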
CXCR6 block: inhibitors of human CXCR6 receptor. 360,000 tested, 0.36% active. O00574. inhibition, % at 20 µM. CHO-K1 PathHunter CXCR6 beta-arrestin, luminescence; in the data active = inhibition above about 34%, passing the limit was not always enough;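 also: antagonist mode with CXCL16 agonist at 10 nM final; 0% = 10 nM CXCL16 with DMSO and 100% = unstimulated wells without agonist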
CCR6 antagonist: CCR6 (human) receptor antagonism; inhibition, % at 20 µM; CHO-K1 CCR6 PathHunter beta-arrestin, luminescence, CCL20-stimulated; P51684; AID 493098; 340,000 tested, 0.49% active;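 active = compounds whose inhibition of the agonist-driven luminescence signal at 20 µM reaches about 50%, limit read from the data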;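 also: cells stimulated with CCL20 at 14 nM final; plate controls were DMSO with CCL20 for no effect and DMSO without agonist for full effect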
Target sequence (P51684 whole entry, looked up): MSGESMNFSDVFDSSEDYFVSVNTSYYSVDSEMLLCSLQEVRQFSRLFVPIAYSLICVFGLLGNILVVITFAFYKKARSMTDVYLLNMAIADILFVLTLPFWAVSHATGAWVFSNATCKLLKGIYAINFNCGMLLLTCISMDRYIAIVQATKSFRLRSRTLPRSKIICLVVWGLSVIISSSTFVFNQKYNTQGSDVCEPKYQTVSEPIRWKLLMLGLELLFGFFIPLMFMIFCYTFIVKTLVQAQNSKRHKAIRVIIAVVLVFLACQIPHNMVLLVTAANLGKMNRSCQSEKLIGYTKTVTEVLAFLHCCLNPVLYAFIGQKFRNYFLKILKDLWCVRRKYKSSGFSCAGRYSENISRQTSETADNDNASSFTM
The depositor's hits bear a star; . = not tested or not shown. Compounds with a hit are over-represented: about 1.5% of the library has one in this group of screens.

SMILES	EBI2 block	APJ antag	APJ agonist	CXCR6 block	CCR6 antagonist
CCCc1cc(=O)oc2cc(OCC(=O)N3CC[C@@]4(O)CCCC[C@H]4C3)ccc12	-3.1	.	.	-1.0	.
COc1ccc2c(c1)c1ccc3c(c1n2C)C(=O)C=CC3=O	0.2	44.3*	-0.6	78.8*	106.1*
Cc1ccc(Nc2nc(-c3cccnc3)cs2)cc1Cl	48.4*	2.2	-1.3	-14.5	-3.9
N#C/C(=C\c1ccc(O)cc1)c1nc2ccccc2o1	2.0	45.1*	-5.2	23.4	40.0
CCN1/C(=C2\C(=O)N(C)C(=S)N2C)C=Cc2ccccc21	-3.7	20.4	-5.4	3.8	12.5
C[C@@H]1CN([C@H](C)CO)C(=O)CCCn2cc(nn2)CO[C@H]1CN(C)S(=O)(=O)c1cccc(C#N)c1	-10.2	.	.	-0.8	.
O=[N+]([O-])c1ccc(NN=Cc2ccc(O)cc2O)nc1	13.9	.	.	33.8	63.0*
NC(=O)c1ccc(-c2ccc(N3C(c4ccsc4)=Cc4ccc(F)cc4C3CC(=O)c3ccco3)cc2)cc1 (stereo unspecified)	-5.4	.	.	-3.3	.
Cc1cc(C(=O)N/N=C/c2cc(N=Nc3ccccc3)ccc2O)n[nH]1	8.9	.	.	16.0	60.8*
COc1ccc(C(O)c2ncc(-c3cccc4ccccc34)[nH]2)cc1F (stereo unspecified)	4.0	.	.	1.8	.
O=C(Nc1cccc(Cl)c1)c1cc(N=Nc2ccc([N+](=O)[O-])cc2Cl)ccc1O	12.6	56.1*	-11.0	63.6*	100.3*
CCCCN(C=O)c1c(CC)nc2ccc(C(=O)NCCCn3ccnc3)cn12	-8.0	.	.	-8.0	.
COc1ccc(C(=O)CC(=O)C(=O)Nc2cccc(F)c2)cc1	6.5	4.6	-0.6	13.4	18.8
CN(C)CC1CCC/C(=C\c2ccc(OC(=O)/C=C/c3ccccc3)cc2)C1=O (stereo unspecified)	3.9	.	.	33.9	62.5*
S=C(NCCCN1CCOCC1)Nc1ccc(Cl)cc1	-1.8	-24.3	-2.0	74.5*	7.1
Oc1ccc(Cl)cc1N=Cc1sc2ccccc2c1Cl	-10.0	.	.	-13.9	2.9
CN(CCOc1ccccc1)C(=O)C1CCN(C(=O)c2ccc(Cl)cc2)CC1	64.1*	9.8	-4.0	-9.6	17.4
Cc1ccc2c(c1Br)/C(=N/N1C(=O)c3ccccc3C1=O)C(=O)N2	5.3	37.5	-10.2	9.3	20.7
Cc1cc(/C=N/n2c(COc3ccccc3C)nc3ccccc3c2=O)c(O)c([N+](=O)[O-])c1	20.6	25.5	-5.2	17.8	58.5*
Cc1c(N/N=C(\C#N)C(=O)c2ccccc2)c(=O)n(-c2ccccc2)n1C	10.3	.	.	35.3	63.2*
CN1C(=O)N(CC(=O)N2CCN(c3ccccc3F)CC2)C(=O)C12CCCCC2	21.3	-6.4	-1.5	-11.2	12.3
CCN(CC)c1ccc2nc3ccccc3[n+](CC)c2c1	4.4	28.8	-6.3	21.1	40.1
COc1cccc(OC)c1NC(=O)CN(C)S(=O)(=O)c1ccc2c(c1)OCCO2	9.2	15.5	1.2	-1.0	15.0
COc1ccc(NC(=S)Nc2cccc3cnccc23)cc1	37.6	-34.2	1.3	-5.3	12.4
CCN(CC)c1ccc(Nc2nc(N3CCOCC3)c3ccccc3n2)cc1	44.8*	-23.6	5.7	0.6	-1.4
SMILES	EBI2 block	APJ antag	APJ agonist	CXCR6 block	CCR6 antagonist
COC(=O)CC1C(=O)NCCN1C(=O)c1oc2c(C)c(C)ccc2c1C (stereo unspecified)	-17.2	.	.	-0.4	.
O=C(ONC1=NCCCCC1)c1cccc([N+](=O)[O-])c1	-16.2	-40.6	5.7	-27.2	-27.2
CN1CCN(C(=O)/C=C/c2c(F)cccc2Cl)CC1	-6.0	13.1	-3.1	0.3	-10.5
COC(=O)N/N=C/c1cc(N=Nc2ccccc2Cl)ccc1O	1.0	11.1	-5.5	32.1	58.0*
Oc1c(Cl)cc(Cl)c2cccnc12	10.9	.	.	49.4*	62.9*
COCCn1c(SCc2ccc(C)cc2)nc2c1c(=O)[nH]c(=O)n2C	-5.4	5.2	-0.8	5.5	-0.9
Oc1ccc(N=Nc2ccc3c(c2)OCO3)c2ccccc12	.	57.9*	-11.6	.	.
COc1cc2nc(CN3CCN(C(C)=O)CC3)[nH]c(=O)c2cc1OC	2.8	8.2	-1.1	-3.2	-7.1
Cc1nc([N+](=O)[O-])c(Br)n1CC(=O)c1ccc(Cl)cc1	1.0	9.1	4.4	11.7	24.1
COc1cc(CNC[C@H]2O[C@@H](n3ccc(N)nc3=O)[C@H](O)[C@@H]2O)ccc1OCc1ccc(C)cc1	-3.7	.	.	5.1	.
CCOc1cc(/C=C/C(=O)Nc2ccc(C(=O)NCCN(CC)CC)cc2)ccc1OCC(C)C	0.1	-7.0	1.5	-14.0	24.5
CCOc1ccc(-c2noc(CCCC(=O)NCC3CCCO3)n2)cc1OC (stereo unspecified)	-7.1	0.8	-2.3	0.4	15.6
Cc1ccc2c(c1)c1ccc3c(c1n2C)C(=O)C=CC3=O	4.8	39.8	-5.2	59.7*	106.1*
Cc1ccn2c(Nc3ccccc3)c(-c3ccccn3)nc2c1	-5.5	49.1*	-7.0	28.8	26.0
Cc1ccccc1OCCCN1C(=O)C(=O)c2cccc(C)c21	11.6	47.8*	-8.2	29.7	58.1*
COc1ccc(NC(=O)c2cc(C3CCCCN3S(=O)(=O)c3ccccc3)on2)c(C)c1 (stereo unspecified)	-8.2	.	.	-6.2	.
CCC(C)[C@H]1CNC(=S)N1CCc1cccc2ccccc12 (stereo partly specified)	45.8*	21.6	1.5	9.8	16.4
O=[N+]([O-])c1ccc(NS(=O)(=O)N2CCOCC2)cc1	-2.2	-4.5	-3.9	7.3	21.8
Cc1ccc(C(=O)NNC(=O)CCCN2C(=O)/C(=C/c3ccccc3Cl)SC2=S)cc1	65.5*	10.1	-1.6	-10.0	3.8
N#Cc1c(N2CCN(C(=O)c3ccccc3)CC2)nc(-c2ccccc2)c2c1CCCC2	9.8	7.4	0.0	9.7	50.5*
C/C(CCC(C)C)=N\Nc1cc(C)c2ccccc2n1	-1.5	42.8*	0.3	35.3	55.7*
CN1/C(=C/C(=O)c2nc(S(C)(=O)=O)ncc2Cl)C(C)(C)c2ccccc21	57.7*	23.9	-2.8	35.1	37.0
COc1ccc(N2CC(C(=O)N/N=C/c3cc([N+](=O)[O-])ccc3O)CC2=O)cc1 (stereo unspecified)	3.9	15.6	-6.9	16.4	55.8*
C#Cc1ccc([C@H]2C=C(C(=O)N3CCN(Cc4ccccc4)CC3)O[C@@H](OCC)[C@@H]2CCCO)cc1	56.3*	0.3	-4.3	10.4	12.9
Oc1c(Cl)cc(CN2CCCCC2)c2cccnc12	4.8	24.6	-8.3	49.3*	.
CCOC(=O)C1(CC)Oc2ccccc2C(c2ccc(OC)cc2)=C1C(=O)OC (stereo unspecified)	13.8	.	.	48.0*	28.1

From PubChem
